An excerpt weighted towards active compounds, which were near 1.9% of everything screened.
LEDGF integ inh: blocks HIV-1 LEDGF/p75-dependent DNA integration. TR-FRET IN-LEDGF/p75 DNA integration, Eu/Cy5. inhibition, % at 3.7 µM. 370,000 compounds, 0.64% hits. AID 743269;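 active = inhibition above the screen-wide mean plus 3 SD, cut at about 13% in these data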;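 note: signal is the Cy5 over europium emission ratio at 671 and 618 nm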
Rin1 Abl inh: human Rin1-Abl interaction inhibition; P00519+Q13671; 360,000 compounds, 0.4% hits; TR-FRET Rin1/Abl binding, biochemical; AID 588664; inhibition, % at 7.35 µM; in the data active = inhibition above about 5%, passing the limit was not always enough
UHRF1 binding: human UHRF1 methylated DNA binding inhibitors. Q96T88. UHRF1 binding to methylated oligo, TR-FRET. inhibition, % at 4.4 µM. 370,000 compounds, 0.75% hits; in the data active = inhibition above about 21%;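 note: UHRF1 SRA domain binding a hemimethylated CpG hairpin DNA probe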
Target sequence (Q96T88 whole entry, looked up, the tested form may be a part): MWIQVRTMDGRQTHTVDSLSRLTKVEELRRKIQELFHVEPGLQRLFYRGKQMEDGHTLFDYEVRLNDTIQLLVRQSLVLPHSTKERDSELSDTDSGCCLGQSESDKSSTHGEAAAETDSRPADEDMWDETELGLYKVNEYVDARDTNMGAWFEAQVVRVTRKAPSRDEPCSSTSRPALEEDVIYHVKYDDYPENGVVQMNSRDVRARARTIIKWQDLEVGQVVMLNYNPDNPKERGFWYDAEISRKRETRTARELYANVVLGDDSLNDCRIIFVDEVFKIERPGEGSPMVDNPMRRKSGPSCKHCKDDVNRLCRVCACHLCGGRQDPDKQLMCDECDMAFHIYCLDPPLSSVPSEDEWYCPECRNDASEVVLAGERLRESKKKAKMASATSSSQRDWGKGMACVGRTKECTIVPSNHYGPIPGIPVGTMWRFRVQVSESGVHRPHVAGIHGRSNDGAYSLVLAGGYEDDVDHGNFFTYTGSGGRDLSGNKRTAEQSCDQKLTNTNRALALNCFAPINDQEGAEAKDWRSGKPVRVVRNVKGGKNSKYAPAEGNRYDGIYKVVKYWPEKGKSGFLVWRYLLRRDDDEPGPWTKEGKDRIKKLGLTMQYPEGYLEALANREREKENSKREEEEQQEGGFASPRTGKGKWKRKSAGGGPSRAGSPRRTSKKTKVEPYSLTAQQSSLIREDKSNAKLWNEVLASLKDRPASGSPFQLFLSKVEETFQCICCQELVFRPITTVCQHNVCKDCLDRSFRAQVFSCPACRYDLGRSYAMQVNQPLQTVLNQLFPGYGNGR
MBD2 DNA inh: inhibitors of human MBD2 binding to methylated oligonucleotide | TR-FRET | inhibition, % at 4.4 µM | 370,000 compounds, 0.31% hits | AID 686964; in the data active = inhibition above about 13%
TDP2 absorb: blocks human TDP2 phosphodiesterase activity | O95551 | recombinant TDP2, T5PNP hydrolysis, p-nitrophenol absorbance 415 nm | inhibition, % at 12.8 µM | 370,000 compounds, 0.34% hits | AID 720702;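 active = inhibition above the mean of all tested compounds plus 3 SD, set per campaign, cut at about 25% in these data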
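Assay system: Recombinant human TDP2 | Quantity: 120 nM TDP2 per well | Incubation: 2 h at 37 °C | Signal: Epi absorbance | Evaluation: Percent inhibition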
IN multimer act: HIV-1 integrase multimerization activation, counter-screen | shares compounds with LEDGF integ inh | activation, % at 7.7 µM | TR-FRET HIV-1 integrase multimerization, biochemical | 2,000 compounds, 17% hits; in the data active = activation above about 8.9%
TRFRET interf: optically interferes with TR-FRET readout in LEDGF counter-screen. AID 1053135. 2,000 tested, under 10 active. shares compounds with LEDGF integ inh. TR-FRET optical interference counterscreen, HIV-1 IN multimerization. inhibition, % at 7.7 µM;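 active = inhibition above the mean over all tested compounds plus 3 SD, which no compound reached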
LEDGF integ conf: LEDGF/p75-dependent HIV-1 integration inhibition, confirmation; shares compounds with LEDGF integ inh; TR-FRET LEDGF/p75-dependent HIV-1 integration, biochemical; inhibition, % at 3.7 µM; 2,000 compounds, 36% hits; in the data active = inhibition above about 14%
Hits are given with their value; - = inactive; . = no result given.

SMILES	LEDGF integ inh	Rin1 Abl inh	UHRF1 binding	MBD2 DNA inh	TDP2 absorb	IN multimer act	TRFRET interf	LEDGF integ conf
O=C(CN1CCCCC1)NNc1nc(-c2ccccc2)c2cc(Br)ccc2n1	19.1	-	-	-	-	-	-	-
Cc1cc(-c2n[nH]c(=S)n2N=Cc2c3ccccc3cc3ccccc23)n[nH]1	-	.	-	-	-	.	.	.
O=S1(=O)c2c(cccc2N2CC[C@H](O)C2)O[C@H]2CCN1C2	-	.	-	-	-	.	.	.
OC[C@H]1O[C@@H](c2nc(-c3ccc(CN4CCOCC4)cc3)no2)[C@H](O)[C@@H](O)[C@H]1O	16	-	-	-	-	-	-	-
COC(=O)C1=C(C)N(Cc2ccco2)C(=O)C1	29	-	-	-	-	-	-	31
O=C1OC(Nc2cc(Br)cc3cccnc23)c2ccccc21 (configuration not stated)	54	-	-	-	79	-	-	74
Cc1ccc(OCC(=O)N(Cc2ccccc2)c2ccccn2)cc1	52	-	-	-	-	-	-	-
CC(C)Oc1cccc(-c2csc(N3CCC(C(N)=O)CC3)n2)c1	-	.	-	-	-	.	.	.
C=CCN(CC#Cc1ccccc1)Cc1ccc2c(c1)OCO2	-	.	-	-	-	.	.	.
CCNC(=O)COC(=O)c1cc(-c2ccco2)nc2ccccc12	14	-	-	-	-	-	-	29
COC(=O)[C@H](C)N(CCc1cn(Cc2ccccc2)nn1)S(=O)(=O)c1ccccc1Br	-	.	-	-	-	.	.	.
CN1CCN(C(c2ccc(Br)cc2)c2cc(Cl)c3cccnc3c2O)CC1 (configuration not stated)	40	-	-	-	-	-	-	-
Cc1nn(C(C)C(=O)Nc2sc3c(c2C#N)CCCC3)c(C)c1[N+](=O)[O-] (configuration not stated)	-	-	-	-	-	.	.	.
CCCOc1ccc(Cc2nn3c(=O)/c(=C/c4ccco4)sc3nc2=O)cc1	27	-	23	-	-	-	-	15
CCS(=O)(=O)C1=NN2C(=N)/C(=C\c3ccc(SCc4ccco4)o3)C(=O)N=C2S1	43	-	38	-	-	15	-	53
Cc1cccc(N2C(=O)CS/C2=N\NC(=O)c2ccc(Br)cc2)c1C	16.2	-	-	-	-	-	-	-
CC(C)(C)OC(=O)N1CCC(C(=O)N[C@@H](Cc2ccccc2)C(=O)O)(c2ccccc2)CC1	18	-	-	-	-	-	-	15
COc1cc2[nH]c(=O)n3nc(-c4ccccc4)nc3c2cc1OC	.	-	.	.	.	.	.	.
O=C(OC1CC2CC1[C@H]1CCCCN1C2=O)N1CCC(c2ccccc2)CC1 (some centres not stated)	23.2	.	-	-	-	-	-	-
CC1OC(OCC2OC(Oc3c(-c4ccc(O)cc4)oc4cc(O)cc(O)c4c3=O)C(O)C(O)C2O)C(O)C(O)C1O (configuration not stated)	17	-	-	-	-	30	-	47
CCCCCCCCN1C(=O)[C@@H](CC(=O)NCc2cccc(C(F)(F)F)c2)C[C@@]2(C(=O)OC)C1=C[C@H](COCc1ccccc1)O[C@@H]2C	-	.	-	-	-	.	.	.
CCCCNC(=O)N1CCC(c2nc3ccc(Cl)cc3[nH]2)CC1	-	.	-	-	-	.	.	.
CCNC(=S)N(Cc1ccccc1)Cc1nc2ccccc2c(=O)[nH]1	69.6	-	-	-	-	-	-	-
COC(=O)C1=C(C(=O)OC)[C@@]2([C@H](Cc3ccc(C)cc3)Nc3ccccc3)C=C[C@@H]1O2	-	.	-	-	-	.	.	.
Cc1cc(CC(=O)O)c2oc(-c3ccoc3)cc(=O)c2c1	14.7	.	25.3	-	-	-	-	29.1
SMILES	LEDGF integ inh	Rin1 Abl inh	UHRF1 binding	MBD2 DNA inh	TDP2 absorb	IN multimer act	TRFRET interf	LEDGF integ conf
CCOC(=O)c1ccc(NC2OC(=O)c3ccccc32)cc1 (configuration not stated)	20	-	-	-	-	-	-	-
CCCC[C@H]1C2CC(OC(=O)NCCCc3ccccc3)C(C2)[C@H]2CCCCN21 (some centres not stated)	-	.	-	-	-	.	.	.
c1ccc(-c2cn3nc(-c4ccccc4)cnc3n2)cc1	90	-	-	-	-	-	-	-
COc1cccc(NC(=O)CSc2nnc(-c3ccoc3C)n2-c2ccccc2)c1	29.3	.	-	-	-	-	-	-
Cc1c(C(=O)N2CCCCC2)oc2ccccc12	-	-	-	-	-	.	.	.
CC(C)C[C@@H](CN1CCC[C@H]1CN1C(=O)C(=O)NC[C@@H]1Cc1ccc(O)cc1)N1C[C@H](Cc2ccc(O)cc2)N(CCc2ccccc2)C(=O)C1=O	73	.	-	-	-	-	-	-
Cc1ccccc1C1CCC2(CC1)CCN(CC[C@@H](O)c1ccccc1)C2=O (some centres not stated)	-	.	-	-	-	.	.	.
CC(C)(C)OC(=O)N1CCC(N[C@@H](Cc2ccccc2)C(=O)NCC(c2ccccc2)c2ccccc2)(C(=O)NC2CCCCC2)CC1	-	.	-	-	-	.	.	.
CC1CCN(S(=O)(=O)c2ccc3c(c2)c(=O)c(C(=O)N2CCOCC2)cn3C)CC1	-	-	-	-	-	.	.	.
CN(C)c1ccc(NC(=O)C2C3C=CC(C3)C2C(=O)O)cc1 (configuration not stated)	49.5	-	20.9	-	45.4	-	-	-
COc1ccc(NC(=O)c2cc3ccccc3cc2OC)cc1	-	-	-	-	-	.	.	.
Cc1ccccc1Cn1cc(COC(=O)NCC(C)C)nn1	-	.	-	-	-	.	.	.
COc1cc2c3nnc(-c4ccc(F)cc4)c-3cn(Cc3ccccc3)c2cc1OC	31.0	-	-	-	-	-	-	-
CCCN1CCCCC(NC(=O)c2ccc(Cl)cc2Cl)C1=O (configuration not stated)	-	.	-	-	-	.	.	.
C[C@H]1C(C(=O)N(C)C2CCCCC2)=Cc2c(n(-c3ccc(F)cc3)c(=O)n2CCCOc2ccccc2)C=C1c1ccccc1	44.4	.	-	-	-	-	-	16.9
Cc1ccc2occ(/C=N/NC(=O)c3ccccc3O)c(=O)c2c1	17.8	-	-	-	-	-	-	24.1
Cc1c(C(=O)NCCC#N)sc(=O)n1Cc1ccc(C(=O)N(C)C)cc1	32	-	-	-	-	-	-	-
COc1ccc(-n2c(SCC(=O)Nc3ccccc3)nnc2-c2ccoc2C)cc1	-	-	-	-	-	.	.	.
CC1=CC(=O)C=CC1=Nc1ccc(N(C)C)cc1	27.0	-	-	-	-	-	-	-
Cn1cc(Br)c(NS(=O)(=O)c2ccc(Cl)s2)n1	25.4	-	-	-	-	-	-	-
COC(=O)[C@]1(CNC(=O)NCCc2ccc(OC)c(OC)c2)CC(=O)N(C)[C@@H]1c1ccccc1	-	.	-	-	-	.	.	.

High-throughput results (PubChem)
